Assay results published in ChEMBL document CHEMBL3351748, “Synthesis and anticonvulsant activity of novel purine derivatives” (Eur J Med Chem, 2014).
Activity calls are given as the source filed them. No cut-off for these calls is given here.

Columns and labels:
[1] = tested on: Mus musculus; assay: Protective index, ratio of intraperitoneal neurotoxic TD50 against Kunming mouse by rotarod test to intraperitoneal anticonvulsant ED50 in Kunming mouse by MES test
In short: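 Protective index is TD50/ED50. Both come from i.p. dosing in KunMing mice: ED50 from protection of hind-leg tonic extension in the 0.5 h MES test, TD50 from failure to stay 1 min on the 10 rpm rotarod.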

[2] = tested on: Mus musculus; assay: Anticonvulsant activity in ip dosed Kunming mouse assessed as protection against MES-induced seizures after 0.5 hrs by MES test; format: functional
In short: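 KunMing mice (18-22 g) dosed i.p., compounds dissolved in DMSO; corneal-electrode shock (0.2 s) 30 min after administration. Endpoint is abolition of hind-leg tonic extension. ED50 is the dose protecting 50% of animals, given with 95% confidence intervals.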

[3] = tested on: Mus musculus; assay: Anticonvulsant activity in Kunming mouse assessed as protection against MES-induced seizures at 30 mg/kg, ip after 0.5 hrs by MES test; format: functional, organism-based; design: dose 30 mg/kg
In short: (§1)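 KunMing mice (18-22 g), compounds in DMSO given i.p. at 30 and 100 mg/kg, 3 animals per dose. Examined 0.5 h after dosing; current applied 0.2 s through corneal electrodes. Protection scored as abolition of hind-leg tonic maximal extension; reported as animals protected/animals tested.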

[4] = tested on: Mus musculus; assay: Anticonvulsant activity in Kunming mouse assessed as protection against MES-induced seizures at 100 mg/kg, ip after 0.5 hrs by MES test; format: functional, organism-based; design: dose 100 mg/kg; in short: as §1
[5] = Toxicity in ip dosed Kunming mouse assessed as inability of animal to maintain equilibrium on rod for at least 1 min in each trial by rotarod test; format: organism-based; settings: in vivo
In short: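 Mice pre-trained on a rotarod (3.2 cm diameter, 10 rpm), then dosed i.p. Neurotoxicity scored as failure to keep balance on the rod for at least 1 min in each trial. TD50 is the dose giving minimal neurotoxicity in 50% of animals.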

[6] = Toxicity in orally dosed Kunming mouse assessed as inability of animal to maintain equilibrium on rod for at least 1 min in each trial by rotarod test; format: organism-based; settings: in vivo, po
In short: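 Rotarod test (3.2 cm rod, 10 rpm) in trained mice after oral dosing in 0.5% methylcellulose, tested at the 1.5 h time of peak effect. Toxicity is failure to stay on the rod for at least 1 min per trial. TD50 is the median dose for minimal neurotoxicity.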

[7] = tested on: Mus musculus; assay: Anticonvulsant activity in orally dosed Kunming mouse assessed as protection against MES-induced seizures after 1.5 hrs by MES test; settings: po
[8] = species on record: Mus musculus; assay: Protective index, ratio of oral neurotoxic TD50 against Kunming mouse by rotarod test to oral anticonvulsant ED50 in Kunming mouse by MES test
[9] = tested on: Mus musculus; assay: Anticonvulsant activity in Kunming mouse assessed as protection against sc-PTZ-induced mortality 50 mg/kg, sc administered 30 mins before PTZ injection; format: functional; settings: route subcutaneous
In short: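 KunMing mice (18–22 g), 10 per group, given test agent dissolved in DMSO. Thirty minutes later, PTZ 85 mg/kg in saline was injected s.c. Animals were held in individual cages and watched for 0.5 h. Clonic seizures, tonic seizures and deaths were counted, and mortality was expressed as % inhibition.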

[10] = tested on: Mus musculus; assay: Anticonvulsant activity in Kunming mouse assessed as protection against sc-PTZ-induced tonic seizures 50 mg/kg, sc administered 30 mins before PTZ injection; format: functional; settings: route subcutaneous
In short: (§2)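 Mice, 10 per group, dosed at 50 mg/kg. PTZ 85 mg/kg in saline given s.c. 30 min later. Animals housed individually and watched for 0.5 h. Clonic seizures, tonic seizures (usually maximal hind-leg extension) and deaths counted as percent inhibition.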

[11] = tested on: Mus musculus; assay: Anticonvulsant activity in Kunming mouse assessed as protection against sc-PTZ-induced clonic seizures 50 mg/kg, sc administered 30 mins before PTZ injection; format: functional; settings: route subcutaneous; in short: as §2
[12] = tested on: Mus musculus; assay: Anticonvulsant activity in orally dosed Kunming mouse assessed as time of peak effect for protection against MES-induced seizures […] by MES test; format: functional

SMILES | Ratio TD50/ED50 [1] | ED50 [2] | Activity [3] | Activity [4] | TD50 at 1 min [5] | also measured
CCCCCCCCCCn1cnc2c(-n3cnc(C)c3)ncnc21 | 2.9 | 67.5 mg/kg | inactive | Active | 196 mg/kg | –
CCCCCCCn1cnc2c(-n3cncn3)ncnc21 | 3.3 | 31.5 mg/kg | Active | Active | 105 mg/kg | –
Cc1ccc(Cn2cnc3c2ncn2cnnc32)cc1 | – | – | inactive | inactive | – | –
CCCCn1cnc2c1ncn1cnnc21 | – | – | inactive | inactive | – | –
Fc1cccc(Cn2cnc3c(-n4cncn4)ncnc32)c1 | 8.3 | 45.9 mg/kg | inactive | Active | 384 mg/kg | –
Cc1ccc(Cn2cnc3c(-n4cncn4)ncnc32)cc1 | – | – | inactive | inactive | – | –
Clc1ccccc1Cn1cnc2c1ncn1cnnc21 | 6.1 | 51.9 mg/kg | inactive | Active | 315 mg/kg | –
Fc1ccccc1Cn1cnc2c(-n3cccn3)ncnc21 | – | – | inactive | Active | – | –
Clc1ccc(Cn2cnc3c2ncn2cnnc32)cc1 | – | – | inactive | inactive | – | –
CCCCCCCCCCn1cnc2c(Sc3ncn[nH]3)ncnc21 | – | – | inactive | inactive | – | –
Fc1ccccc1Cn1cnc2c(-n3cncn3)ncnc21 | 15 | 29.9 mg/kg | Active | Active | 449 mg/kg | –
Fc1ccc(Cn2cnc3c2ncn2cnnc32)cc1 | – | – | inactive | inactive | – | –
Cc1cn(-c2ncnc3c2ncn3Cc2ccccc2F)cn1 | – | – | inactive | inactive | – | –
NC(=O)N1c2ccccc2C=Cc2ccccc21 [CARBAMAZEPINE] | 6.4 | 11.8 mg/kg | – | – | – | TD50 at 1 min [6]: 329 mg/kg; ED50 [7]: 27.3 mg/kg; Ratio TD50/ED50 [8]: 12; inhibition in vivo at 50 mg/kg [9]: 80%; inhibition in vivo at 50 mg/kg [10]: 100%; inhibition in vivo at 50 mg/kg [11]: 0%
Fc1ccccc1Cn1cnc2c(Sc3ncn[nH]3)ncnc21 | – | – | inactive | inactive | – | –
Fc1ccccc1Cn1cnc2c(-n3ccnc3)ncnc21 | 1.8 | 61.4 mg/kg | inactive | Active | 115 mg/kg | –
CCCCCCCCCCn1cnc2c(-n3cccn3)ncnc21 | 3.6 | 66.5 mg/kg | inactive | Active | 241 mg/kg | –
CCCCCCCCCCn1cnc2c(-n3ccnc3)ncnc21 | – | – | inactive | Active | – | –
Clc1ccccc1Cn1cnc2c(-n3cncn3)ncnc21 | – | – | inactive | – | – | –
CCCCCCCCCCCCCCn1cnc2c(-n3cncn3)ncnc21 | – | – | inactive | inactive | – | –

SMILES | Ratio TD50/ED50 [1] | ED50 [2] | Activity [3] | Activity [4] | TD50 at 1 min [5] | also measured
CCCCCCCCCCn1cnc2c(-n3cncn3)ncnc21 | >25.6 | 23.4 mg/kg | Active | Active | > 700 mg/kg | TD50 at 1 min [6]: > 1500 mg/kg; ED50 [7]: 39.4 mg/kg; Ratio TD50/ED50 [8]: >38.1; inhibition in vivo at 50 mg/kg [9]: 70%; Time [12]: 1.5 h; inhibition in vivo at 50 mg/kg [10]: 90%; inhibition in vivo at 50 mg/kg [11]: 20%
CCCCCn1cnc2c1ncn1cnnc21 | – | – | inactive | Active | – | –
c1ccc(Cn2cnc3c(-n4cncn4)ncnc32)cc1 | 4.7 | 66.6 mg/kg | inactive | Active | 315 mg/kg | –
Fc1ccc(Cn2cnc3c(-n4cncn4)ncnc32)cc1 | – | – | inactive | inactive | – | –
CCCCCn1cnc2c(-n3cncn3)ncnc21 | – | – | inactive | – | – | –
CCCCCCCCCCCCn1cnc2c(-n3cncn3)ncnc21 | – | – | inactive | – | – | –
CCCCCCCn1cnc2c1ncn1cnnc21 | – | – | inactive | Active | – | –
CCCCCCn1cnc2c(-n3cncn3)ncnc21 | 4.8 | 43.9 mg/kg | inactive | Active | 210 mg/kg | –
Fc1ccccc1Cn1cnc2c1ncn1cnnc21 | – | – | inactive | Active | – | –
Clc1ccc(Cn2cnc3c(-n4cncn4)ncnc32)cc1 | – | – | inactive | inactive | – | –
CCCCCCCCCCn1cnc2c1ncn1cnnc21 | – | – | inactive | inactive | – | –
CCCCCCn1cnc2c1ncn1cnnc21 | 2 | 51.2 mg/kg | inactive | Active | 102 mg/kg | –
COc1ccc(Cn2cnc3c2ncn2cnnc32)cc1 | – | – | inactive | inactive | – | –
Clc1cccc(Cn2cnc3c(-n4cncn4)ncnc32)c1 | 7.5 | 65.4 mg/kg | inactive | Active | 488 mg/kg | –
Clc1cccc(Cn2cnc3c2ncn2cnnc32)c1 | – | – | inactive | inactive | – | –
CCCCCCCCn1cnc2c(-n3cncn3)ncnc21 | 7.4 | 33.2 mg/kg | Active | Active | 247 mg/kg | –
COc1ccc(Cn2cnc3c(-n4cncn4)ncnc32)cc1 | – | – | inactive | inactive | – | –
c1ccc(Cn2cnc3c2ncn2cnnc32)cc1 | – | – | inactive | Active | – | –
Fc1cccc(Cn2cnc3c2ncn2cnnc32)c1 | – | – | inactive | inactive | – | –
CCCCCCCCn1cnc2c1ncn1cnnc21 | – | – | inactive | Active | – | –
